In PubChem BioAssay AID588743 (Vanderbilt Specialized Chemistry Center, 2011):
Calls of active or inactive are those of the source.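 The calls were made as follows: active = a dose-dependent boost of the low-dose acetylcholine calcium response, with potency and top response fitted; inactive = the rest.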

Biological target: Muscarinic acetylcholine receptor M4 (Homo sapiens) (UniProt P08173)
Test: M4 positive allosteric modulators, potency, SAR follow-up, CHO hM4/Gqi5 cells, calcium mobilization (AID 588743)
Settings: PAM with EC20 ACh
Method in brief: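 Material – CHO cells stably co-expressing human M4 receptor and chimeric Gqi5 · Schedule – 144 s compound preincubation, 37 °C · Measured by – calcium mobilization fluorescence, cells loaded with 2.3 µM Fluo-4 AM · Measure – EC50 by four-parameter logistic fit, signal as percent ACh maximum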

Sequence of Muscarinic acetylcholine receptor M4 (Homo sapiens) (P08173 whole entry, looked up): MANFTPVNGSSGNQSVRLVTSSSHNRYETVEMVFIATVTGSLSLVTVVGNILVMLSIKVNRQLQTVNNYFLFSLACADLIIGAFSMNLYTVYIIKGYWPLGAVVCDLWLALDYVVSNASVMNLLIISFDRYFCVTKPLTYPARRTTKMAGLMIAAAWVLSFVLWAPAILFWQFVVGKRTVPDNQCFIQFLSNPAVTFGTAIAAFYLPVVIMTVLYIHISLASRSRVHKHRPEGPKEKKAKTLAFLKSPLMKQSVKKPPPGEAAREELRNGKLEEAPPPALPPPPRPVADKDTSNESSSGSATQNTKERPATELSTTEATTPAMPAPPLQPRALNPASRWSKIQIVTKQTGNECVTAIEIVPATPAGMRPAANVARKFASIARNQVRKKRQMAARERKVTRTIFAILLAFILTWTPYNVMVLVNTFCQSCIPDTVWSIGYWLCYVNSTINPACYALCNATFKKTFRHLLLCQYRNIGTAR

Row | SMILES | EC50 | further results
1 | Cc1nc2sc(C(=O)NCc3ccc(C(F)(F)F)cc3)c(N)c2c(C)c1Cl | 1140 nM | –
2 | Cc1nc2sc(C(=O)NCc3ncccn3)c(N)c2c(C)c1Cl | 1070 nM | –
3 | CCOc1ccc(NC(=O)c2sc3nc(C)c(Cl)c(C)c3c2N)cc1 | – | percent ACh max response (at 30 µM (top of the series)): inactive
4 | Cc1nc2sc(C(=O)NCCc3ccccn3)c(N)c2c(C)c1Cl | 686 nM | –
5 | Cc1nc2sc(C(=O)NC3CCCCC3)c(N)c2c(C)c1Cl | 188 nM | –
6 | Cc1nc2sc(C(=O)NCCC3CCCN3C)c(N)c2c(C)c1Cl (configuration not stated) | 596 nM | –
7 | Cc1nc2sc(C(=O)NCC3CCCCC3)c(N)c2c(C)c1Cl | 1090 nM | –
8 | COCCCNC(=O)c1sc2nc(C)c(Cl)c(C)c2c1N | 425 nM | –
9 | COc1ccc(NC(=O)c2sc3nc(C)c(Cl)c(C)c3c2N)cc1 | – | percent ACh max response (at 30 µM (top of the series)): 45.2
10 | Cc1nc2sc(C(=O)NCCc3cccnc3)c(N)c2c(C)c1Cl | – | percent ACh max response (at 30 µM (top of the series)): inactive
11 | Cc1nc2sc(C(=O)NCc3ccc(F)c(F)c3)c(N)c2c(C)c1Cl | – | percent ACh max response (at 36.9 µM (top of the series)): 31.6
12 | Cc1nc2sc(C(=O)NC(C)c3ccncc3)c(N)c2c(C)c1Cl (configuration not stated) | 600 nM | –
13 | Cc1nc2sc(C(=O)NC(C)(C)C)c(N)c2c(C)c1Cl | 372 nM | –
14 | Cc1nc2sc(C(=O)NC3COC3)c(N)c2c(C)c1Cl | 906 nM | –
15 | Cc1nc2sc(C(=O)NCc3cnccn3)c(N)c2c(C)c1Cl | 250 nM | –
16 | Cc1nc2sc(C(=O)NCc3ccc(Cl)cc3)c(N)c2c(C)c1Cl | – | percent ACh max response (at 36.9 µM (top of the series)): 32.3
17 | Cc1nc2sc(C(=O)Nc3ccccc3N(C)C)c(N)c2c(C)c1Cl | – | percent ACh max response (at 30 µM (top of the series)): inactive
18 | Cc1nc2sc(C(=O)NCc3cccnc3)c(N)c2c(C)c1Cl | 328 nM | –
19 | Cc1nc2sc(C(=O)NCCc3ccncc3)c(N)c2c(C)c1Cl | 211 nM | –
20 | Cc1nc2sc(C(=O)NC(C)c3ccccn3)c(N)c2c(C)c1Cl (configuration not stated) | 1410 nM | –
21 | Cc1nc2sc(C(=O)NC3CCOCC3)c(N)c2c(C)c1Cl | 220 nM | –
22 | Cc1nc2sc(C(=O)NCc3ccccn3)c(N)c2c(C)c1Cl | 293 nM | –
23 | Cc1nc2sc(C(=O)NCc3ccnnc3)c(N)c2c(C)c1Cl | 222 nM | –
24 | Cc1nc2sc(C(=O)NC(C)c3cccnc3)c(N)c2c(C)c1Cl (configuration not stated) | 601 nM | –

Continued by falling EC50, values first:

Row | EC50 | SMILES | further results
25 | 183 nM | Cc1nc2sc(C(=O)NC(C)C)c(N)c2c(C)c1Cl | –
26 | 174 nM | Cc1nc2sc(C(=O)NCc3nccs3)c(N)c2c(C)c1Cl | –
27 | 173 nM | Cc1nc2sc(C(=O)NCc3ccncn3)c(N)c2c(C)c1Cl | –
28 | 170 nM | Cc1nc2sc(C(=O)NCc3ccc4c(c3)OCO4)c(N)c2c(C)c1Cl | –
29 | 154 nM | Cc1nc2sc(C(=O)NCc3ccccc3Cl)c(N)c2c(C)c1Cl | –
30 | 133 nM | Cc1nc2sc(C(=O)NCc3ccccc3)c(N)c2c(C)c1Cl | –
31 | 132 nM | Cc1ccc(CNC(=O)c2sc3nc(C)c(Cl)c(C)c3c2N)cc1 | –
32 | 120 nM | Cc1nc2sc(C(=O)NCc3cccc(F)c3F)c(N)c2c(C)c1Cl | –
33 | 89.1 nM | COc1ccc(CNC(=O)c2sc3nc(C)c(Cl)c(C)c3c2N)cc1 | –
34 | 57 nM | Cc1cc(CNC(=O)c2sc3nc(C)c(Cl)c(C)c3c2N)ccn1 | –
35 | 37.2 nM | Cc1nc2sc(C(=O)NCc3ccncc3)c(N)c2c(C)c1Cl | –
36 | 28.7 nM | Cc1nc2sc(C(=O)NC3CCOC3)c(N)c2c(C)c1Cl (configuration not stated) | –
37 | 20.8 nM | Cc1nc2sc(C(=O)NC3CC3)c(N)c2c(C)c1Cl | –
